# Measured values reported in PMC5224883 (Chemistry (Weinheim an der Bergstrasse, Germany), 2016).
# What was measured:
# CXCR4 = CXCR4 (Homo sapiens, UniProt P61073); assay: Chemokine-induced calcium signalling assay; format: cell-based; details: read-out: Ca^2+ flux IC50 CXCR4; CXCR4-positive U87 cell line, CXCL12 (SDF-1) induced Ca^2+ signalling, triplicate average
# [1] = Cyclic voltammetry of copper acetate complexes; format: physicochemical; details: 1 mM in acetonitrile, 0.1 M TBAPF6, 200 mV/s, vs SHE
# Summary of the method: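 Working electrode was a Pt button, with a Pt-wire counter electrode and an Ag-wire pseudo-reference electrode. Tests were run under N2. Potentials were referenced to SHE using ferrocene as an internal standard (+0.400 V versus SHE). Samples were Cu2+ acetate complexes.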
# CXCR4, sequence (P61073 whole entry): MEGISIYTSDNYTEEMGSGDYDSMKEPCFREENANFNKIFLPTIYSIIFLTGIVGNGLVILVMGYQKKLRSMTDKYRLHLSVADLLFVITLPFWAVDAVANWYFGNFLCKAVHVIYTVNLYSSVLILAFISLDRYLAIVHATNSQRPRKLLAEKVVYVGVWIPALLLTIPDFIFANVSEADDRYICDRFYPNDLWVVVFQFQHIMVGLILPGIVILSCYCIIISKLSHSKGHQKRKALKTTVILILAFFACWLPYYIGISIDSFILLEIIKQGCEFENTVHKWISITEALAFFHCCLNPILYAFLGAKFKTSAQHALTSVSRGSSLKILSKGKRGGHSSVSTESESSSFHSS
smiles,measurement,setting,value
CC(=O)[O-].[Cu+2].c1ccc(CN2CCCN3CCN(CCCN(Cc4ccccc4)CC3)CC2)cc1 [[Cu5(OAc)]^+],IC50,CXCR4,156 nM
same,Eox (Cu^2+/3+),[1],+1.516 V
same,Ered (Cu^2+/+),[1],−0.641 V
same,Eox (^Cu+/2+),[1]; return oxidation,−0.156 V
